# Most compounds without a hit are left out; they make up all but 1.6% or so of the library.
# UBC13 inh: human UBC13 polyubiquitination inhibition; UBC13 polyubiquitin chain formation, TR-FRET; inhibition, % at 20 µM; 330,000 compounds, 0.47% hits; AID 485273; in the data active = inhibition above about 45%, passing the limit was not always enough
# Target sequence (P61088 whole entry, looked up): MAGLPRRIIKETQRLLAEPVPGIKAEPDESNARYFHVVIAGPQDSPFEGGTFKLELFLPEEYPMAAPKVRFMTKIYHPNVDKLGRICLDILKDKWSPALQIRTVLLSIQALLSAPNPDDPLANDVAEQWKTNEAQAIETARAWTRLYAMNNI
# Apaf1 inhib: human Apaf-1 inhibition; reconstituted apoptosome caspase-3 activity, DEVD-Rh110 fluorescence; inhibition, % at 20 µM; 330,000 compounds, 0.71% hits; AID 489030; active = inhibition of at least 40% at 20 µM;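 also: plate controls were DMSO wells for no effect and DEVD-CHO caspase inhibitor wells for full effect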
#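 Assay system: Apoptosome proteins | Medium: pH 7.5 Hepes buffer with CHAPS, BSA, DTT | Also added: Cytochrome c and DEVD-Rh110 substrate | Times: 30 min plus 50 min, RT | Detection: Rhodamine 110 fluorescence at Ex 480/Em 540 nm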
# RAD54 inh: RAD54 (human) branch migration inhibition | RAD54 Holliday junction branch migration, FAM/BHQ fluorescence | 360,000 compounds, 0.14% hits | inhibition, % at 10.4 µM;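 active = mean normalized replicate activity at least 40 and at least half of replicates scoring 40 or more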;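 also: 0% = median of neutral control wells and 100% = median of positive control wells; inhibitors cause a drop in the FAM fluorescence signal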
# Neddyl block: cullin neddylation inhibition; TR-FRET cullin neddylation, biochemical; P61081+Q13564; 360,000 compounds, 0.58% hits; calls only at 25 µM; in the data active = inhibition above about 36%
# RAD52 anneal inh: blocks human RAD52 DNA annealing; recombinant RAD52 DNA annealing, FRET fluorescence; inhibition, % at 18.7 µM; 360,000 compounds, 0.46% hits;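 active = every replicate showing at least 50% inhibition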
# Target sequence (P43351 whole entry, looked up): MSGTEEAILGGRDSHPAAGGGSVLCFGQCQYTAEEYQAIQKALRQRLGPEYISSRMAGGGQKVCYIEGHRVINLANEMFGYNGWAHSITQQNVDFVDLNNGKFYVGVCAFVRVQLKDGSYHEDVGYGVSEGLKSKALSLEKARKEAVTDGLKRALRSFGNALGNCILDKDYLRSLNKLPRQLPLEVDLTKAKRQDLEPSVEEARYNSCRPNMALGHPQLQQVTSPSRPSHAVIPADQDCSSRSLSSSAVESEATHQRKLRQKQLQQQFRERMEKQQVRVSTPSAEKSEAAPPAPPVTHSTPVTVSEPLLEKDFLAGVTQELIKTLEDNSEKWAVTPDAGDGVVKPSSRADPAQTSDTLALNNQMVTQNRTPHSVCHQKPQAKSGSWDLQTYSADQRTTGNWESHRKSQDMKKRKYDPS
# FID counter: fluorescent intercalator displacement, NS3 helicase counter-screen | DNA fluorescent intercalator displacement, fluorescence | inhibition, % at 7.9 µM | 290,000 compounds, 0.17% hits | AID 1845; in the data active = inhibition above about 37%;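 also: 0% = vehicle and 100% = reference compound; higher means more ethidium bromide displaced from hairpin DNA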
# Neddyl conf: cullin neddylation inhibition, confirmation. shares compounds with Neddyl block. TR-FRET cullin neddylation biochemical assay. calls only at 25 µM. 1,800 compounds, 13% hits. AID 652217; in the data active = inhibition above about 40%;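 also: neddylation substrate is the cullin 1 ring ligase complex with SKP2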
# Starred values were filed as active, the others as inactive; i = inactive; nt = not tested or not shown; + = active, no number.
SMILES,UBC13 inh,Apaf1 inhib,RAD54 inh,Neddyl block,RAD52 anneal inh,FID counter,Neddyl conf
Cc1c(O)ccc(C(=O)CN2CCN(Cc3ccc4c(c3)OCO4)CC2)c1O,nt,nt,5,i,nt,98*,nt
c1cnc2ccc(-c3ccc4ncccc4c3)cc2c1,4,6,9,+,-43,-26,i
Cc1noc(C)c1S(=O)(=O)Nc1ccc2c(c1)C(=O)N([C@H](C)CO)C[C@@H](C)[C@H](CN(C)CC1CCCCC1)O2,nt,nt,1,nt,3,nt,nt
O=C(NCC[C@H]1CC[C@@H](NC(=O)c2cccnc2)[C@@H](CO)O1)Nc1ccc(F)cc1,nt,nt,6,nt,14,nt,nt
O=C(Nc1cccc2nsnc12)c1ccc2c(c1)OCO2,-4,4,-4,+,nt,0,+
CCN(CC)CCOC(=O)c1ccc([N+](=O)[O-])cc1,-9,-3,nt,i,-11,2,nt
CCC(=O)Nc1cccc(C2=NOC3(C2)C[C@@H](C(N)=O)N(C(=O)c2ccccc2C(=O)c2ccccc2)C3)c1 (stereo partly drawn),-8,3,-4,i,nt,nt,nt
COc1ccc(-c2coc3c(CN4CCCCC4)c(O)c(CN4CCCCC4)c(O)c3c2=O)cc1,35,42*,nt,nt,nt,4,nt
CCc1ccccc1Cn1c(=O)oc2cccnc21,0,-25,nt,+,-4,-4,i
Cc1noc(C)c1NC(=O)N(C)C[C@@H]1Oc2ccc(NC(=O)Nc3ccc(C(F)(F)F)cc3)cc2C(=O)N([C@H](C)CO)C[C@H]1C,nt,nt,-6,nt,4,nt,nt
Cc1c(Cc2ccccc2)c(=O)oc2c(C)c(OCc3nn[nH]n3)ccc12,4,6,-7,+,nt,-22,i
COc1ccccc1NC(=O)N1CC[C@@H]2[C@H]1c1cc(-c3ccccc3)ccc1N(C)[C@@H]2CO,nt,nt,17,nt,52*,nt,nt
COc1ccc(-c2nc3c(n2O)CCC/C3=N\O)cc1,-6,-7,5,+,nt,-3,i
C[C@H]1CN([C@@H](C)CO)C(=O)c2cc(NC(=O)Nc3ccc(C(F)(F)F)cc3)ccc2O[C@H]1CN(C)C(=O)NC1CCCCC1,nt,nt,-9,nt,-3,nt,nt
C[C@H](CO)N1C[C@H](C)[C@@H](CN(C)C(=O)Nc2cccc3ccccc23)Oc2c(NC(=O)Nc3ccc4c(c3)OCO4)cccc2C1=O,nt,nt,-2,nt,0,nt,nt
O=C(Nc1ccccc1)N1CC(=O)N2[C@H](C1)[C@@H](c1ccc(C#CC3CCCC3)cc1)[C@@H]2CO,nt,nt,nt,nt,-4,nt,nt
Cc1noc(C)c1S(=O)(=O)Nc1ccc2c(c1)CC(=O)N([C@H](C)CO)C[C@H](C)[C@@H](CN(C)Cc1ccc(Cl)c(Cl)c1)O2,nt,nt,5,nt,-19,nt,nt
COc1ccc(N2CCN(CCCNC(=O)CCC(=O)N3CCOc4ccc(Cl)cc43)CC2)cc1,12,3,-1,i,10,15,nt
Cc1ccc(/C=C2\SC(=S)N(CCC(=O)NNC(=O)c3ccc(O)cc3)C2=O)cc1,-21,-63,-13,i,-67,-12,nt
Cc1cc(C(=O)O)ccc1-c1ccc(/C=C2\NC(=O)N(Cc3ccccc3Cl)C2=O)o1,-6,14,nt,nt,nt,8,nt
Cc1cccc(C)c1NC(=O)c1ccc(OCc2c(C)noc2C)cc1,-2,5,-4,+,-15,nt,i
COC(=O)N/N=C/c1ccc(-c2ccc(C)c(Cl)c2)o1,-9,11,-7,i,-14,-9,nt
c1ccc2c(c1)-c1cccc3cncc-2c13,nt,nt,9,+,-11,nt,i
O=C(c1cc(N2CCCCC2)nc2ccccc12)N1CCOCC1,-8,-2,8,+,nt,-20,i
S=C(Nc1cccc(Cl)c1)Nc1cccc2cnccc12,nt,nt,nt,i,nt,9,nt
SMILES,UBC13 inh,Apaf1 inhib,RAD54 inh,Neddyl block,RAD52 anneal inh,FID counter,Neddyl conf
COc1cccc(/C=N/NC(=O)c2cc3c(OC)cccc3[nH]2)c1OC,-5,17,-4,+,nt,-21,i
CCOC(=O)C1=CC[C@@H](c2ccc3ccccc3n2)[C@@H]1C(=O)c1ccccc1,nt,nt,nt,nt,-68,nt,nt
CCOc1cc(CNc2ccc(O)cc2)cc(Br)c1OCc1ccccc1F,-4,17,-7,i,nt,-4,nt
Cc1c(C)c2ccc(OC(C)C(=O)NCCN3CCOCC3)c(C)c2oc1=O (stereo not drawn),11,-10,13,+,-6,2,i
Nc1ccc(C(=O)Nc2ccc3c(O)cc(S(=O)(=O)O)cc3c2)cc1,nt,nt,-52,i,-43,nt,nt
Fc1ccc2[nH]c3c(NCc4ccccc4)ncnc3c2c1,18,12,3,+,-15,3,nt
c1ccc(-c2cc3c(N4CCCC4)ncnc3s2)cc1,15,12,nt,i,-11,-8,nt
CC(=O)Nc1nc(CC(C)C)cc(-c2ccco2)c1C#N,11,-12,-5,+,nt,2,i
CC(C)NC(=O)Nc1ccc2c(c1)C(=O)N([C@H](C)CO)C[C@@H](C)[C@H](CN(C)S(C)(=O)=O)OCCCC[C@H](C)O2,nt,nt,1,nt,6,nt,nt
CNC[C@H]1OCCCC[C@H](C)Oc2ccc(NS(=O)(=O)c3ccc(OC)cc3)cc2C(=O)N([C@@H](C)CO)C[C@@H]1C,nt,nt,-1,nt,-72,nt,nt
CC(C)OC(=O)N(C)C[C@@H]1OCc2cn(nn2)CCCC(=O)N([C@@H](C)CO)C[C@@H]1C,nt,nt,7,nt,1,nt,nt
CN(C)CC(=O)N1[C@H](CO)[C@@H](c2ccccc2)C12CN(C(=O)c1ccccc1)C2,nt,nt,nt,nt,-1,nt,nt
N#Cc1cccc(-c2ccc([C@@H]3[C@@H]4CN(S(=O)(=O)c5ccc(-c6ccccc6)cc5)C[C@H]3N4)cc2)c1,nt,nt,nt,nt,-7,nt,nt
O=C(NCCN1CCCCC1)[C@@H]1[C@@H](CO)[C@@H]2Cn3c(cccc3=O)[C@@H]2N1C(=O)C1CC1,nt,nt,-2,nt,4,nt,nt
C[C@@H]1CCCCO[C@@H](CN(C)C)[C@H](C)CN([C@@H](C)CO)C(=O)c2cc(NC(=O)CCC(F)(F)F)ccc2O1,nt,nt,8,nt,-14,nt,nt
CC(=O)c1cccc(NC(=S)Nc2cccc3ccccc23)c1,-31,81*,8,i,-19,0,nt
CCC1CCc2sc(C(=O)NCC(c3ccc(OC)cc3)N3CCCC3)cc2C1 (stereo not drawn),9,46*,1,i,-233,nt,nt
CSc1ccc(/C=C(\NC(=O)c2ccc(C)cc2)C(=O)Nc2cccc(C)c2)cc1,-1,-5,11,+,nt,1,i
CCCC#Cc1ccc2c(c1)O[C@@H](CN(C)S(=O)(=O)c1cccc(OC)c1)[C@@H](C)CN([C@@H](C)CO)S2(=O)=O,nt,nt,7,nt,-3,nt,nt

# Assay outcomes (PubChem BioAssay)
